Assay outcomes as filed in PubChem BioAssay.
Rows were chosen to be rich in hits. Some 2.5% of all compounds tested hit in one or more screens of this group.
NR2E3 ag-1: human photoreceptor-specific nuclear receptor agonism. Q9Y5X4. CHO-S Gal4-NCOR/VP16-NR2E3 two-hybrid, luciferase. inhibition of corepressor binding, % at 3.98 µM. 0.35% of 360,000 active. AID 602229;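 active = inhibition above the mean of all tested compounds plus 3 SD, cut at about 70% in these data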;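 also: 0% = DMSO with NR2E3 transfected cells and 100% = cells lacking NR2E3 construct; higher means lower luciferase signal from less NR2E3 corepressor binding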
ADAM10 inh: ADAM10 inhibition, QFRET primary screen; recombinant ADAM10, EDANS/DABCYL FRET peptide cleavage, 3 h; inhibition, % at 7 µM; 0.62% of 370,000 active; AID 720582;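 active = inhibition above a per-campaign cutoff equal to the mean of compounds falling between control-based bounds plus 3 SD, cut at about 20% in these data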;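 also: 0% = DMSO wells while the 100% control is not disclosed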
Target sequence (O14672 214-748 limits assumed): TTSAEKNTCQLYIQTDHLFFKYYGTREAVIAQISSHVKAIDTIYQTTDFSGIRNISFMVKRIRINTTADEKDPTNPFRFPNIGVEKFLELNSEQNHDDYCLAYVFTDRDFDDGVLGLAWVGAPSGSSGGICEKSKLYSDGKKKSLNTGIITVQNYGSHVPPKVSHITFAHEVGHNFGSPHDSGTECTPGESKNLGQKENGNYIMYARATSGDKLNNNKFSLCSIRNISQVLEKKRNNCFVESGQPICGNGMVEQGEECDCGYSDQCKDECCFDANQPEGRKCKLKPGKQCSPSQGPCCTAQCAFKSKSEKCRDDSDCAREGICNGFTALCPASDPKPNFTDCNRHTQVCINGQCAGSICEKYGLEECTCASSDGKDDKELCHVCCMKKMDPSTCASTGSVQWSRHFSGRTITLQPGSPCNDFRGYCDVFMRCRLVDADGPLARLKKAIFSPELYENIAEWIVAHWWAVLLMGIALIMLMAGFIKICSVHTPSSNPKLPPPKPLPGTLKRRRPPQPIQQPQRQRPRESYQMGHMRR
ADAM17 inh: ADAM17 inhibition, QFRET primary screen. P78536. recombinant ADAM17, EDANS/DABCYL FRET peptide cleavage. inhibition, % at 6.95 µM. 0.83% of 370,000 active;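 active = inhibition above the mean of compounds lying between control limits plus 3 SD, set per campaign, cut at about 8.5% in these data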;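 also: 0% = DMSO-only wells as the low control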
GASC-1 inh: human JMJD2C demethylase inhibition | 0.069% of 330,000 active | GST-JMJD2C(1-420) H3K9me3 demethylation, DELFIA europium | inhibition, % at 2.35 µM;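 active = more than half of a compound's replicate wells show inhibition beyond 50%, single wells judged on their own value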;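 also: signal counts dimethyl H3K9 product captured on neutravidin plate; 0% = median of DMSO wells and 100% = 0.3 times that DMSO median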
NR2E3 ag-2: activates human photoreceptor nuclear receptor NR2E3 | inhibition of corepressor binding, % at 4.78 µM | Q9Y5X4 | GST-NR2E3/biotin-RetCOR TR-FRET, 1536-well | AID 2300 | 0.12% of 320,000 active;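 active = percent inhibition above the cutoff of mean plus 3 SD of all tested compounds, set per screening campaign, cut at about 20% in these data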;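 also: 0% = DMSO wells and 100% = biotin wells as full block of FRET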
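System: GST-tagged NR2E3 plus biotinylated RetCOR corepressor; Buffer or medium: pH 7.5 Tris-based buffer; Probe or stimulus: RetCOR corepressor, biotinylated, 7 nM; Doses: compound at 4.8 µM, single dose; Schedule: 5 h incubation at 4 °C; Technique: time-resolved FRET; Evaluation: percent inhibition of TR-FRET ratio; Replication: one well per compound, singlicate testing.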
proKLK7 act: activators of human kallikrein-7 zymogen. activation, % at 7 µM. P49862. 0.9% of 370,000 active. purified proKLK7, EDANS-DABCYL substrate fluorescence; 100% is mature enzyme control, 0% vehicle;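 active = activation above the mean of all tested compounds plus 3 SD, computed per campaign excluding outliers beyond control limits, cut at about 13% in these data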
KLK7 act conf: proKLK7 activation, confirmation | shares compounds with proKLK7 act | 68% of 3,200 active | purified proKLK7, EDANS-DABCYL substrate fluorescence; scaled: vehicle 0, mature enzyme 100 | AID 686949 | activation, % at 7 µM;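 active = activation, as change over the incubation, above the mean of all tested compounds plus 3 SD, cut at about 13% in these data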
EDANS-DABCYL int: optically interferes with EDANS-DABCYL signal, flagging KLK7 hits. shares compounds with proKLK7 act. EDANS-DABCYL substrate fluorescence interference, no enzyme, 4 h; solvent 0%, active enzyme control 100%. activation, % at 7 µM. 80% of 3,200 active. AID 686952;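 active = activation above the all-compound mean plus 3 SD, ignoring values outside control-based bounds, cut at about 4.8% in these data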;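 also: value is the 4 h activation minus the activation read at time zero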
EDANS interf: optically interferes with EDANS-DABCYL fluorescence, kallikrein-7 activator counter-screen; shares compounds with proKLK7 act; EDANS-DABCYL peptide fluorescence interference, no enzyme; EC50, µM; 20% of 250 active;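 active = compounds that raise the fluorescence signal in this interference counterscreen, with EC50 at or below 10 µM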;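 also: intact quenched peptide substrate alone read at 355 nm excitation and 520 nm emission; signal is fluorescence gain from T0 to T4 after four hours at room temperature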
* = called active by the depositor; i = inactive; / = no result shown.

SMILES	NR2E3 ag-1	ADAM10 inh	ADAM17 inh	GASC-1 inh	NR2E3 ag-2	proKLK7 act	KLK7 act conf	EDANS-DABCYL int	others
Cc1ccc(-c2nnc3n2N=C(c2ccc4ccccc4c2)CS3)cc1	/	-3	-1	/	/	0	/	/
CC(=O)Nc1cc2c(ccc3ccccc32)oc1=O	-14	i	-416	0	3	23*	48*	57*
O=S(=O)(c1cccc(C(F)(F)F)c1)N1CCC(O)(c2cccnc2)CC1	-2	7	0	-9	4	1	/	/
O=C(COc1ccc(Cl)cc1)Nc1c(-c2cccs2)nc2ccccn12	2	-115	-37	-2	-3	13*	10	0
COC(=O)CNC(=O)COC(=O)c1cc(Cl)cc(Cl)c1N	11	i	i	-1	0	15*	53*	40*	EDANS interf=>69
Cc1ccc(-c2csc(NC(=O)CSc3nc(C)cs3)n2)cc1	-37	6	4	-27	2	0	/	/
CC1(C)Oc2ccc3ccc(=O)oc3c2C(/C=N/O)C1=O (stereo unspecified)	8	-86	-24	-2	1	27*	17*	18*
O=C(NC1CC1)c1ccc(-c2cnc3cccnn23)cc1	-79	i	i	/	/	77*	83*	79*
CC1CCCCN1Cc1c(O)ccc2c(=O)c(-c3ccc(Cl)cc3)coc12 (stereo unspecified)	-43	i	-271	0	1	17*	27*	26*
O=C(CC(=O)c1ccccc1)Nc1ccccn1	-61	-247	-107	20	/	21*	2	2
CN(C)CCNC(=O)c1cc2c(s1)-c1ccccc1OC2	-39	i	i	8	1	68*	72*	68*
COC(=O)CSc1ccccc1C(=O)OC	1	-101	-30	2	1	55*	84*	83*
CN(C)C(=O)c1ccc(NC(=O)COc2ccc([N+](=O)[O-])cc2)cc1	12	-5	-1	-1	3	0	/	/
CC(C)(C)OC(=O)CN1c2cccc3cccc(c23)S1(=O)=O	-44	-163	-71	0	0	13*	6	13*
O=c1c2cc(N3CCOCC3)ccc2[nH]c(=S)n1CCN1CCCC1	-12	-194	-69	6	1	80*	46*	54*
Clc1ccc2nc(N3CCNCC3)nc(-c3ccccc3)c2c1	17	-491	-127	-6	1	16*	-6	-9
COCC(=O)/C=C1\Sc2ccccc2N1C	-11	0	-1	-3	-2	0	/	/
C=CCN1C(=O)[C@@H](CC(=O)NCCCC)[C@]2(C(=O)OCC)CCCCC/C=C/12	/	-69	-1	/	/	0	/	/
Cc1cc(C)[n+](-c2ccc(C(C)C)cc2)c2[nH]c(=O)[nH]c(=O)c12	-10	i	i	-2	-2	27*	61*	65*
Cc1ccc(C(=S)N2CCN(Cc3ccccc3)CC2)s1	-17	-2	-5	1	2	0	/	/
CC(C)NC[C@H](O)c1ccc(O)c(O)c1	-14	-7	-8	/	-2	47*	49*	51*
COCCCNc1nc2nonc2nc1N1CCC(C(C)N2CCOCC2)CC1 (stereo unspecified)	-12	-6	1	-10	0	1	/	/
CCOc1ccc2c3c(c(=O)oc2c1OCC)CCCC3	-34	-171	-70	10	1	0	/	/
CCOC(=O)C1=C(CSc2nc3c(cc2C#N)CCC3)OC(N)=C(C#N)C1c1ccccc1 (stereo unspecified)	-45	-96	-30	-2	-1	5	/	/
CCCCC1CC2=C(C(=O)OC(C)(C)O2)C(c2ccc(Cl)cc2)O1 (stereo unspecified)	25	6	4	/	/	1	/	/
SMILES	NR2E3 ag-1	ADAM10 inh	ADAM17 inh	GASC-1 inh	NR2E3 ag-2	proKLK7 act	KLK7 act conf	EDANS-DABCYL int	others
COC(=O)COc1ccc2cc(-c3ccccc3)c(=O)oc2c1	-12	i	i	2	-1	102*	68*	66*
N#CNC(=Nc1ccccc1)SCc1ccc(C(=O)O)cc1	6	-1	1	0	2	0	/	/
CNc1cncc(-c2cccc(C(=O)NC3CC3)c2)n1	-26	i	i	/	/	54*	47*	55*
O=[N+]([O-])c1cc(S(=O)(=O)Nc2ccccc2)ccc1N1CCN(c2ccc(O)cc2)CC1	10	14	5	3	-3	-1	/	/
Cc1cc2[nH]c(=O)c(=O)[nH]c2cc1S(=O)(=O)NC1CCCCC1C (stereo unspecified)	14	/	/	1	1	/	/	/
Cc1cc(O)c(-c2cc(C(=O)NCCc3ccc(S(N)(=O)=O)cc3)[nH]n2)cc1C	-4	17	4	-3	0	1	/	/
CCOC(=O)c1ccc(NC(=O)C2COc3ccccc3O2)cc1 (stereo unspecified)	-41	5	0	32	-5	0	/	/
O=c1oc2ccccc2cc1-c1ccc(O)cc1O	-12	0	-2	-2	1	0	/	/
COc1cccc(NC(=O)CSc2nc3c(sc4ccccc43)c(=O)n2CCN(C)C)c1	-29	i	-243	11	8	14*	3	4
COCCNc1cc(C)c(C#N)c2nc3ccccc3n12	-3	i	i	-1	-6	37*	34*	46*
COC(=O)c1c(N2C(=O)CC(Sc3ccccc3C(=O)O)C2=O)sc2c1CCCC2 (stereo unspecified)	-19	3	-2	-21	4	0	/	/
CCSc1nnc(NC(=O)[C@@H](NC(=O)c2ccc(C(C)(C)C)cc2)C(C)C)s1	-22	-2	-2	0	-2	-2	/	/
COc1ccc(OC)c(C(c2c(C)[nH][nH]c2=O)c2c(C)[nH][nH]c2=O)c1	-19	-21	-9	-3	-2	13*	20*	20*
Cc1cc2nc(-c3ccc[nH]c3=O)n(Cc3ccc(F)cc3)c2cc1C	-38	i	i	-13	2	22*	-1	0
COc1ccc2[nH]c(=O)c(C(=O)O)cc2c1	-8	i	-225	-2	1	19*	11	21*
Cc1ccc(NC(=O)C(C)Sc2nnc3n2CCCCC3)cc1S(=O)(=O)N1CCOCC1 (stereo unspecified)	-6	-4	7	/	/	0	/	/
